Source: PubChem BioAssay
A selection: hits, their analogues and other compounds. The true share with any hit is near 1.8%.
M4 PAM: positive allosteric modulators of human muscarinic M4 receptor. P08173. AID 624126. CHO-K1 hM4/Gqi5, Fluo-8 calcium fluorescence, ACh EC20; 0% = ACh EC20, 100% = maximal ACh. activation, % at 3 µM. 360,000 compounds, 0.4% hits;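 active = activation above its plate's cutoff, the mean activation of sample wells plus 3 SD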
CHRM4 antagonist: antagonists of human muscarinic M4 receptor (CHRM4); 360,000 compounds, 0.73% hits; CHO-hM4 cells, ACh EC80, Fluo-8 calcium fluorescence; inhibition, % at 3 µM;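 active = inhibition above its plate's cutoff, the mean inhibition of sample wells plus 3 SD, cut at about 27% in these data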;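 also: 0% = acetylcholine EC80 with DMSO and 100% = DMSO without agonist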
M5 antag: antagonists of human muscarinic M5 receptor (CHRM5) | P08912 | CHO-hM5 cells, Fluo-8 calcium fluorescence, ACh EC80 | inhibition, % at 3 µM | 360,000 compounds, 0.59% hits;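 active = inhibition above a per-plate cutoff, the mean of that plate's test compounds plus 3 SD, cut at about 27% in these data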;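 also: 0% = acetylcholine EC80 with DMSO and 100% = DMSO without agonist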
Target sequence (P08912 whole entry, looked up): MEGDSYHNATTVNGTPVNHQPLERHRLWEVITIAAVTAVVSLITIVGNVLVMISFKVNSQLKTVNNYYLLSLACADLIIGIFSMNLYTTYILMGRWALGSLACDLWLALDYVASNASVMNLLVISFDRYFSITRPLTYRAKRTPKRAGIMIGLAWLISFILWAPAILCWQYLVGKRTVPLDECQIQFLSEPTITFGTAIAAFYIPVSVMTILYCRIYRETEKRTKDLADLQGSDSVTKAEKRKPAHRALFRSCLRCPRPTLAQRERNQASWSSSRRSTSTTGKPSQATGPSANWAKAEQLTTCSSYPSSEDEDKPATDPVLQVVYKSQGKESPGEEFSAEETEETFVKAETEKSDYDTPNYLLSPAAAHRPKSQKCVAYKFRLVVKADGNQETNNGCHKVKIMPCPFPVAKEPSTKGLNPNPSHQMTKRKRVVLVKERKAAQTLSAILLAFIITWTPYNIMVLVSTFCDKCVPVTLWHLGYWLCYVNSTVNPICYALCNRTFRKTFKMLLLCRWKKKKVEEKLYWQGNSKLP
M5 PAM: positive allosteric modulators of human muscarinic M5 receptor; AID 624038; activation, % at 3 µM; 360,000 compounds, 0.3% hits; CHO-K1 hM5, Fluo-8 calcium, ACh EC20 PAM; 0% = ACh EC20, 100% = ACh EC100; P08912;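 active = activation above the run cutoff, the mean activation of all test compounds plus 3 SD, cut at about 18% in these data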
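Assay system: CHO-K1 hM5 cells. Also added: acetylcholine at EC20 concentration, added after compound. Dosing: 3 µM, single dose. Times: compound preincubation 140 s before EC20 acetylcholine addition. Signal: Fluo-8 calcium fluorescence. Measure: % activation relative to EC20 and EC100 ACh responses. Repeats: singlicate, one well per test compound.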
CHRM4 agonist: agonists of human muscarinic M4 receptor (CHRM4); activation, % at 3 µM; CHO-K1 hM4/Gqi5, Fluo-8 calcium fluorescence; vehicle 0%, full acetylcholine response 100%; 360,000 compounds, 0.14% hits; P08173; AID 624127;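 active = activation above the run mean over all test wells plus 3 SD, cut at about 32% in these data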;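 also: peak over basal fluorescence ratio per well then scaled between controls; 0% = DMSO wells and 100% = acetylcholine at EC100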
M5 ag: agonists of human muscarinic M5 receptor (CHRM5); CHO-K1 hM5 cells, Fluo-8 calcium fluorescence; 0% DMSO wells, 100% maximal acetylcholine response; 360,000 compounds, 0.19% hits; P08912; activation, % at 3 µM;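 active = activation above the run's mean over test compounds plus 3 SD, cut at about 23% in these data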;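 also: signal is peak over basal fluorescence ratio across the kinetic read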
Active calls of the source: *.

SMILES | M4 PAM | CHRM4 antagonist | M5 antag | M5 PAM | CHRM4 agonist | M5 ag
C[C@H]1CN([C@@H](C)CO)C(=O)CCCn2nncc2CO[C@@H]1CN(C)C(=O)NC1CCCCC1 | 1 | -13 | -7 | -2 | 0 | 0
CN(C(=O)c1cc(-c2ccccc2)on1)C1CCCCC1 | 2 | -1 | 13 | -3 | 3 | -2
OCCC1CN(Cc2c(F)cccc2Cl)CCN1C1CCCCC1 (stereo unspecified) | -26 | 5 | -4 | 11 | 0 | -9
C[N+]1(CC(=O)OCCCc2ccccc2)CCCCC1 | -5 | -9 | 8 | -13 | 1 | -15
CN(C)Cc1cc(C(F)(F)F)ccc1C(O)(c1ccccc1)c1ccccc1 | -11 | 57* | 75* | -38 | 3 | -10
CCCCNc1c(-c2ccc(-c3ccc(C(C)=O)cc3)c(OC)c2)nc2cc(C)ccn12 | -13 | 25 | 17 | -36 | 7 | -10
O=C1Nc2ccc(Br)cc2C1(O)c1ccccc1 (stereo unspecified) | 0 | -17 | -3 | -1 | 6 | 0
COC(=O)CS(=O)(=O)c1nnc([C@H](Cc2ccccc2)NC(=O)OC(C)(C)C)o1 | -7 | 77* | 4 | 8 | 4 | 5
Cc1onc(-c2c(F)cccc2Cl)c1C(=O)Nc1cc2cc([N+](=O)[O-])ccc2oc1=O | 3 | -2 | 4 | -10 | 2 | -2
CCC1Sc2ccc(S(=O)(=O)Nc3ccc(OC)c(OC)c3)cc2NC1=O (stereo unspecified) | -5 | 6 | 31* | -15 | 16 | 3
CC(C)(C)n1nnnc1C(c1cccc(C#N)c1)N1CCCCCC1 (stereo unspecified) | 14 | -4 | 9 | 26* | 0 | 3
COc1ccc(Nc2sc(C(=O)c3ccc(Cl)cc3)c(N)c2C(=O)Nc2ccccc2OC)cc1 | -28 | 50* | 22 | -3 | 74* | 39*
CCN1CCN(c2ccc(NC(=O)c3ccc(Cl)c(S(=O)(=O)N4CCCC4)c3)cc2)CC1 | -13 | 48* | 56* | -37 | 8 | -8
COc1ccc(-c2nc(SCC(=O)Nc3cccc(S(N)(=O)=O)c3)n[nH]2)cc1 | 2 | -5 | -1 | 1 | 0 | 2
COc1cc2ccccc2cc1C(=O)Nc1nnc(-c2ccncc2)o1 | -3 | 7 | 13 | -6 | 3 | -1
CCN1/C(=C\C(=S)Nc2ccccc2)Sc2ccccc21 | -4 | 3 | 13 | -6 | 3 | 1
N#CNC(=Nc1cccc(C(F)(F)F)c1)SCc1ccc(C(=O)O)cc1 | -9 | 38* | -1 | 1 | 0 | -3
COc1ccc2c(c1)cc(C(=O)N[C@@H](Cc1ccccc1)C(=O)O)n2C | 0 | -1 | 12 | -3 | 0 | 1
COCCNC(=O)CN(C(=O)c1ccc(N2CCCC2)nc1)c1ccccc1 | -4 | 0 | 6 | 1 | 1 | 3
Cc1cc(N2C(=O)C(=O)/C(=C(/O)c3ccc(F)cc3)C2c2ccc(F)cc2)no1 (stereo unspecified) | 12 | 2 | -12 | 21* | 0 | 0
COc1cc(NCc2ccccc2)c2ncn(Cc3ccccc3)c2c1 | 36* | -20 | -24 | 22* | 17 | 10
COc1ccc(S(=O)(=O)NCC2CCCN(C(=O)CCC(F)(F)F)C2)cc1 (stereo unspecified) | -6 | -7 | 11 | 39* | 0 | 14
O=C(NCCc1nnc2ccc(SCC(=O)N3CCCC3)nn12)c1ccccc1 | 5 | -6 | 9 | -1 | 1 | -5
Brc1ccc(-c2c[n+]3c(n2-c2ccccc2)SCC3)cc1 | -16 | 54* | 6 | 2 | 0 | -18
CNC(C)C(=O)NC(C(=O)N1CCCC1C(=O)Nc1ccc2ncccc2c1)C(C)C (stereo unspecified) | 29* | -14 | -5 | 14 | 0 | 2
SMILES | M4 PAM | CHRM4 antagonist | M5 antag | M5 PAM | CHRM4 agonist | M5 ag
COc1ccc(CN(C)C(C)C(=O)Nc2ccc(S(=O)(=O)N3CCCCC3)cc2)c(OC)c1 (stereo unspecified) | -12 | 26* | 4 | -25 | 5 | -5
CC(C)(C)C(=O)Nc1ccc(S(=O)(=O)Nc2ccccn2)cc1 | 25* | -9 | -9 | 10 | 3 | -3
O=C(Nc1ccc(OC(F)F)c(Cl)c1)c1cccc(OC(F)F)c1 | -21 | 10 | 40* | -22 | 7 | -5
Cc1cc(NC(=O)Nc2ccccc2F)ccc1Br | -16 | 13 | 37* | -18 | 13 | 0
C=CCC1(C)C(=O)N(c2ccccc2)c2ccccc21 (stereo unspecified) | 1 | 1 | -4 | 2 | -2 | -2
CCCc1c(C(=O)N/N=C(\C)CCc2ccccc2)nnn1-c1nonc1N | 15* | -26 | -12 | -2 | 2 | -3
Nc1ccc(S(=O)(=O)N2CCc3ccccc32)cc1 | -2 | 12 | 7 | -1 | 1 | -2
O=c1c2cccnc2n(-c2ccccc2)n1Cc1c(Cl)cccc1Cl | 7 | -3 | 12 | -3 | 1 | -2
O=C(CN1C(=O)CCSc2ccc(S(=O)(=O)N3CCOCC3)cc21)Nc1cccc(F)c1 | -6 | 8 | 2 | 1 | 1 | -3
CN(C)CC/C=C1/c2ccccc2Sc2ccc(Cl)cc21 | -19 | 99* | 99* | -18 | 9 | 1
CC(NC(=O)C1CCN(S(=O)(=O)c2cc([N+](=O)[O-])ccc2Cl)CC1)c1ccccc1 (stereo unspecified) | 5 | -5 | -6 | 4 | 3 | -1
C=CCN1C=CC(=CC=C(C#N)C#N)C=C1 | -15 | 23 | 20 | -23 | 29 | 28*
CSc1cccc(NC(=O)/C=C/c2cccc(Cl)c2)c1 | -12 | 1 | 1 | -9 | 1 | -3
COc1ccccc1C1(O)C(=O)Nc2ccccc21 (stereo unspecified) | 15* | -13 | 3 | 3 | 2 | -3
NCCCC(=O)N1c2ccccc2Sc2ccc(Cl)cc21 | -19 | 64* | 77* | -23 | 2 | -11
Cc1nnc(SCC(=O)N(C)C2CCCCC2)s1 | -3 | -8 | 12 | -4 | 0 | -2
CC(=O)NS(=O)(=O)c1ccc(NC(=O)C2c3ccccc3Oc3ccccc32)cc1 | 17 | -11 | -10 | 22* | 1 | -9
COc1ccc(C2/C(=C(/O)c3ccc(S(=O)(=O)N4CCOCC4)cc3)C(=O)C(=O)N2CCN2CCOCC2)cc1 (stereo unspecified) | 6 | -4 | -2 | 1 | 2 | -1
COCCCNC(=O)N1c2ccccc2Sc2ccccc21 | 1 | -2 | -1 | 11 | 0 | -14
